Experimental data published in ChEMBL document CHEMBL1151941, “Inhibition of influenza virus infections by sialylgalactose-binding peptides selected from a phage library” (J Med Chem, 2009).
Activity calls are given as the source filed them. The calls are words filed in the database; no cut-off is given here. Where a SMILES comes first, the peptide text is derived from it. The star is where a group is joined. Stearoyl = CCCCCCCCCCCCCCCCCC(=O)*

Legend:
[1] = Critical micellar concentration of the compound; assay type: physicochemical
Procedure, shortened: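 N-stearoyl peptide amide was suspended in PBS containing 1 μM N-phenyl-1-naphthylamine and diluted to 1 nM-0.1 mM. Fluorescence (ex 350, em 450 nm) was read at 25 °C. The cmc is taken at the intersection of two straight lines in the intensity-versus-concentration plot.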

Influenza A virus = assay: Antiviral activity against Influenza A virus (A/Puerto Rico/8/34(H1N1)) infected in MDCK cells after 30 mins by crystal violet-based plaque assay; assay type: functional, organism-based; settings: A/Puerto Rico/8/1934(H1N1), 0.5 h
Procedure, shortened: (§1)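 MDCK cells in 6-well plates were exposed for 30 min at 37 °C, 5% CO2, to 0.2 mL virus (50-200 pfu) with C18-peptide from PBS stock (2 or 10 mM). After a PBS wash, cells were overlaid with 0.6% agarose/MEM (DEAE-dextran, HEPES, acetyltrypsin, BSA) for 2 days. Living cells were stained and plaques counted. IC50 is the concentration giving 50% inhibition.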

H3N2 subtype = assay: Antiviral activity against Influenza A virus (A/Aichi/2/1968(H3N2)) infected in MDCK cells after 30 mins by crystal violet-based plaque assay; assay type: functional, organism-based; settings: 0.5 h; procedure, shortened: as §1
[2] = Binding affinity to ganglioside GalCer by quartz crystal microbalance method
[3] = Ratio of Kd for ganglioside GM3 to Kd for ganglioside GalCer
[4] = Binding affinity to ganglioside GlcCer by quartz crystal microbalance method
[5] = Ratio of Kd for ganglioside GM3 to Kd for ganglioside 6'GM3
[6] = Binding affinity to ganglioside GM3 by quartz crystal microbalance method
[7] = Ratio of Kd for ganglioside GM3 to Kd for ganglioside GlcCer
[8] = Binding affinity to ganglioside GM3 by ELISA relative to wild type fd phage clone
Procedure, shortened: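 GM3 monolayer was transferred from TBS (20 °C, 30 mN m-1) onto a BSA-blocked plastic plate. Phage clones (0.05-5 nM in TBS) were incubated 30 min at 4 °C. Detection used anti-fd antibody, then peroxidase anti-rabbit IgG (each 1 h, 4 °C), with o-phenylenediamine. ΔA was read at 492 nm in triplicate and expressed relative to wild-type fd phage.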

[9] = Binding affinity to ganglioside 6'GM3 by quartz crystal microbalance method
[10] = Binding affinity to ganglioside GM3 at 10 uM
B16 [11] = assay: Inhibition of binding affinity to ganglioside GM3 in mouse B16 cells pretreated with neuraminidase at pH 7.4 at 10 nM by flow cytometry; assay type: cell-based
Procedure, shortened: (§2)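 Sialic acid was removed from B16 cells (2×10^5) with 0.05 units Arthrobacter ureafaciens neuraminidase for 90 min at 37 °C, pH 6.5 or 7.4. After three washes, cells took 10 nM phage and were labelled with anti-fd antibody and FITC-conjugated antibody for flow cytometry.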

B16 [12] = assay: Inhibition of binding affinity to ganglioside GM3 in mouse B16 cells at 10 nM by flow cytometry in presence of Glc; assay type: cell-based
Procedure, shortened: (§3)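 B16 cells (2×10^5) were incubated 1 h on ice with phage (10 nM) with or without 1 mM Neu5Ac, Glc or GlcU. They were washed in 1% BSA/PBS, labelled with anti-fd antibody and FITC-conjugated antibody, and analysed by flow cytometry.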

[13] = Selectivity ratio of Kd for ganglioside GalCer to Kd for ganglioside GM3
B16 [14] = assay: Inhibition of binding affinity to ganglioside GM3 in mouse B16 cells pretreated with neuraminidase at pH 6.5 at 10 nM by flow cytometry; assay type: cell-based; procedure, shortened: as §2
B16 [15] = assay: Inhibition of binding affinity to ganglioside GM3 in mouse B16 cells at 10 nM by flow cytometry in presence of GlcU; assay type: cell-based; procedure, shortened: as §3
B16 [16] = assay: Inhibition of binding affinity to ganglioside GM3 in mouse B16 cells at 10 nM by flow cytometry in presence of 1 mM Neu5Ac; assay type: cell-based; procedure, shortened: as §3
B16 [17] = assay: Binding affinity to ganglioside GM3 in mouse B16 cells at 1 to 10 nM by flow cytometry; assay type: cell-based
Procedure, shortened: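 B16 monolayer cells (2×10^5) were given serially diluted phage (0.5-10 nM) in 1% BSA/PBS for 1 h on ice. After washes, they were labelled with anti-fd antibody and then FITC anti-rabbit IgG (each 0.5 h on ice) and analysed by flow cytometry.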

Compound CCCCCCCCCCCCCCCCCC(=O)NCC(=O)N[C@@H](Cc1c[nH]c2ccccc12)C(=O)N[C@@H](Cc1c[nH]c2ccccc12)C(=O)N[C@@H](Cc1ccc(O)cc1)C(=O)N[C@@H](CCCCN)C(=O)NCC(=O)N[C@@H](CCCNC(=N)N)C(=O)N[C@@H](C)C(=O)N[C@@H](CCCNC(=N)N)C(=O)N1CCC[C@H]1C(=O)N[C@H](C(=O)N[C@@H](CO)C(=O)N[C@@H](C)C(=O)N[C@H](C(=O)N[C@@H](C)C(N)=O)C(C)C)C(C)C (Stearoyl-GWWYKGRARPVSAVA-NH2) has a CMC [1] of 0.8 µM, an IC50 (Influenza A virus) of 3.2 µM and an IC50 (H3N2 subtype) of over 10 µM.
With CCCCCCCCCCCCCCCCCC(=O)NCC(=O)N[C@@H](Cc1c[nH]c2ccccc12)C(=O)N[C@@H](Cc1c[nH]c2ccccc12)C(=O)N[C@@H](Cc1ccc(O)cc1)C(=O)N[C@@H](CCCCN)C(=O)NCC(=O)N[C@@H](CCCNC(=N)N)C(=O)N[C@@H](C)C(=O)N[C@@H](CCCNC(=N)N)C(=O)N[C@@H](C)C(=O)N[C@H](C(=O)N[C@@H](CO)C(=O)N[C@@H](C)C(=O)N[C@H](C(=O)N[C@@H](C)C(N)=O)C(C)C)C(C)C (Stearoyl-GWWYKGRARAVSAVA-NH2) the CMC [1] was 0.8 µM and the IC50 (Influenza A virus) was 89 µM.
CCCCCCCCCCCCCCCCCC(=O)NCC(=O)N[C@@H](C)C(=O)N[C@@H](Cc1c[nH]c2ccccc12)C(=O)N[C@@H](Cc1ccc(O)cc1)C(=O)N[C@@H](CCCCN)C(=O)NCC(=O)N[C@@H](CCCNC(=N)N)C(=O)N[C@@H](C)C(=O)N[C@@H](CCCNC(=N)N)C(=O)N1CCC[C@H]1C(=O)N[C@H](C(=O)N[C@@H](CO)C(=O)N[C@@H](C)C(=O)N[C@H](C(=O)N[C@@H](C)C(N)=O)C(C)C)C(C)C (Stearoyl-GAWYKGRARPVSAVA-NH2) gave a CMC [1] of 0.8 µM and an IC50 (Influenza A virus) of 53 µM.
In the case of H-RAVWRHSVATPSHSV-NH2, the IC50 (Influenza A virus) is reported as over 500 µM.
H-RAVWRHSVATPSHSV-OH showed a Kd ([2]; read-out: Kd) of over 70 µM, a Ratio [3] of under 0.006 and a Kd ([4]; read-out: Kd) of over 70 µM. For the same compound, the Ratio [5] was 0.2, the Kd ([6]; read-out: Kd) was 0.41 µM and the Ratio [7] was under 0.006. For the same compound, the fold change (FC) [8] was 1.5 and the Kd ([9]; read-out: Kd) was 2 µM.
For H-LSWPLHAGRGFRWVS-OH, the fold change (FC) [8] was 0.9.
With CCCCCCCCCCCCCCCCCC(=O)N[C@@H](CC(=O)O)C(=O)N[C@@H](Cc1ccccc1)C(=O)N[C@@H](CCCNC(=N)N)C(=O)N[C@@H](CCCNC(=N)N)C(=O)N[C@@H](CC(C)C)C(=O)N1CCC[C@H]1C(=O)NCC(=O)N[C@@H](C)C(=O)N[C@@H](Cc1ccccc1)C(=O)N[C@@H](Cc1c[nH]c2ccccc12)C(=O)N[C@@H](CCC(N)=O)C(=O)N[C@@H](CC(C)C)C(=O)N[C@@H](CCCNC(=N)N)C(=O)N[C@@H](CCC(N)=O)C(=O)N1CCC[C@H]1C(N)=O (Stearoyl-DFRRLPGAFWQLRQP-NH2) the CMC [1] was 0.8 µM, the IC50 (Influenza A virus) was 52 µM and the IC50 (H3N2 subtype) was 19 µM.
H-WRGVYFGDRWLGSQP-OH gave a fold change (FC) [8] of 1.6.
H-DFRRLPGAFWQLRQP-OH gave an Activity [10] of 119 ng/cm2.
Work on CCCCCCCCCCCCCCCCCC(=O)N[C@@H](C)C(=O)N[C@@H](CCC(=O)O)C(=O)N[C@H](C(=O)N[C@H](C(=O)N[C@@H](CCC(=O)O)C(=O)N[C@@H](CO)C(=O)N[C@@H](CS)C(=O)N[C@@H](CC(C)C)C(=O)N[C@@H](C)C(=O)N[C@@H](CCCCN)C(=O)N1CCC[C@H]1C(=O)N[C@@H](Cc1cnc[nH]1)C(=O)N[C@H](C(=O)N[C@@H](CCC(=O)O)C(=O)N[C@@H](CC(N)=O)C(N)=O)[C@H](C)O)C(C)C)[C@@H](C)O yielded a CMC [1] of 0.8 µM, an IC50 (Influenza A virus) of 66 µM and an IC50 (H3N2 subtype) of over 100 µM.
H-QQLVYNWWAVSSARR-OH showed a fold change (FC) [8] of 1.1.
For H-GWWYKGRARPVSAVA-OH, the Kd ([2]; read-out: Kd) was 9.8 µM, the Activity [10] was 39 ng/cm2 and the inhibition (B16 [11]) was “inactive”. For the same compound, the inhibition (B16 [12]) was “inactive”, the Ratio [3] was 0.15 and the Ratio [13] was 6.5. It also gave a Kd ([4]; read-out: Kd) of over 70 µM, a Ratio [5] of 1 and a Kd ([6]; read-out: Kd) of 1.5 µM. The Ratio [7] was under 0.02, the fold change (FC) [8] was 2.1 and the Kd ([9]; read-out: Kd) was 1.5 µM. The inhibition (B16 [14]) was “Active”, the inhibition (B16 [15]) was 46% and the inhibition (B16 [16]) was 61%. The Activity (B16 [17]) was “Active”.
CCCCCCCCCCCCCCCCCC(=O)N[C@@H](C)C(=O)N[C@H](C(=O)N[C@@H](C)C(=O)N[C@@H](CO)C(=O)N[C@H](C(=O)N1CCC[C@H]1C(=O)N[C@@H](CCCNC(=N)N)C(=O)N[C@@H](C)C(=O)N[C@@H](CCCNC(=N)N)C(=O)NCC(=O)N[C@@H](CCCCN)C(=O)N[C@@H](Cc1ccc(O)cc1)C(=O)N[C@@H](Cc1c[nH]c2ccccc12)C(=O)N[C@@H](Cc1c[nH]c2ccccc12)C(=O)NCC(N)=O)C(C)C)C(C)C (Stearoyl-AVASVPRARGKYWWG-NH2) gave a CMC [1] of 0.8 µM, an IC50 (Influenza A virus) of 44 µM and an IC50 (H3N2 subtype) of 17 µM.
With CCCCCCCCCCCCCCCCCC(=O)N[C@@H](CCCNC(=N)N)C(=O)N[C@@H](C)C(=O)N[C@H](C(=O)N[C@@H](Cc1c[nH]c2ccccc12)C(=O)N[C@@H](CCCNC(=N)N)C(=O)N[C@@H](Cc1cnc[nH]1)C(=O)N[C@@H](CO)C(=O)N[C@H](C(=O)N[C@@H](C)C(=O)N[C@H](C(=O)N1CCC[C@H]1C(=O)N[C@@H](CO)C(=O)N[C@@H](Cc1cnc[nH]1)C(=O)N[C@@H](CO)C(=O)N[C@H](C(N)=O)C(C)C)[C@@H](C)O)C(C)C)C(C)C (Stearoyl-RAVWRHSVATPSHSV-NH2) the CMC [1] was 0.8 µM, the IC50 (Influenza A virus) was 6.5 µM and the IC50 (H3N2 subtype) was 68 µM.
Compound H-GWYSSRHYVRSLNGL-OH has a fold change (FC) [8] of 1.4.
H-LWRPVLFHSAVRALG-OH showed a fold change (FC) [8] of 1.7.
H-GWWYKGRARPVSAVA-NH2 gave an IC50 (Influenza A virus) of over 500 µM.
With CC(C)C[C@H](NC(=O)[C@H](CO)NC(=O)[C@H](CC(=O)O)NC(=O)[C@H](Cc1ccccc1)NC(=O)[C@H](C)NC(=O)[C@H](C)NC(=O)[C@H](CCCN)NC(=O)[C@H](C)NC(=O)[C@@H]1CCCN1C(=O)[C@H](CC(=O)O)NC(=O)[C@H](CC(=O)O)NC(=O)CNC(=O)[C@H](CCC(=O)O)NC(=O)[C@H](C)N)C(=O)N[C@@H](CCC(N)=O)C(=O)O the Kd [2] was “Not Active”, the Kd [4] was “Not Active” and the Kd [6] was “Not Active”. For the same compound, the Kd [9] was “Not Active”.
